For data set [1], the system named is Papio. Briefly: Deuterium isotope effect on Vmax/Km for baboon liver mitochondrial MAOB assessed as oxidation of 1-methyl-3-(4-fluorophenyl-3-pyrroline by HPLC/UV analysis. Particulars: tested as the 2H-labelled form.
For data set [2], the system named is Papio. Briefly: Activity of baboon liver mitochondrial MAOB per mg of mitochondria assessed as oxidation of 1-methyl-3-(4-fluorophenyl-3-pyrroline by HPLC/UV analysis. Particulars: tested as the 2H-labelled form. A digest of the protocol:
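Baboon liver mitochondrial fraction as MAO-B source (no MAO-A activity; protein by Bradford), 0.15 mg protein/mL, in 100 mM sodium phosphate pH 7.4. Substrate as oxalate salt at eight concentrations, 12.5–2000 µM. Incubated 10 min at 37 °C; stopped with trichloroacetic acid. Pyrrolyl product quantified by HPLC-UV at 270 nm against calibration curve. Triplicates; Michaelis–Menten fit for Km and Vmax (nmol/min-mg mitochondria).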

The test system of data set [3] is Papio. Briefly: Activity of baboon liver mitochondrial MAOB per mg of mitochondria by HPLC/UV analysis. The gist of the method: (§1)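 Enzyme source was baboon liver mitochondria (no MAO-A inactivation), at 0.15 mg protein/mL in 100 mM sodium phosphate, pH 7.4. Substrate oxalate salts were tested at eight concentrations, 12.5–2000 µM, for 10 min at 37 °C, then stopped with trichloroacetic acid and centrifuged. Pyrrolyl products were measured by HPLC-UV at 270 nm against calibration curves. Initial rates were fitted to Michaelis–Menten, in triplicate, mean ± SEM.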

The subject of data set [4] is Papio. Briefly: Activity of baboon liver mitochondrial MAOB by HPLC/UV analysis. The gist of the method: as §1
In data set [5] the test system is Papio. Briefly: Activity of baboon liver mitochondrial MAOB per mg of mitochondria assessed as oxidation of 1-methyl-3-phenyl-3-pyrroline by HPLC/UV analysis. Particulars: tested as the 2H-labelled form. A digest of the protocol: as §1
Data set [6] can be described thus: Metabolic stability in (R)-deprenyl pre-inactivated baboon liver mitochondrial fraction assessed as oxidation to 1-methyl-3-phenylpyrrole. The format is ADME, Papio.
Data set [7] has as its system Papio. Briefly: Ratio of Vmax to Km for baboon liver mitochondrial MAOB assessed as oxidation of 1-methyl-3-phenyl-3-pyrroline by HPLC/UV analysis. As to conditions: tested as the 2H-labelled form. The gist of the method: as §1
Data set [8] can be described thus: Metabolic stability in (R)-deprenyl pre-inactivated baboon liver mitochondrial fraction assessed as pyrrolyl oxidation product at 50 uM after 10 mins by HPLC analysis. The class given is ADME, Papio.

For `CN1CC=C(c2ccc(F)cc2)C1`, the D(Vmax/Km) isotope effect in data set [1] was 3.37. The D(Km) isotope effect in data set [2] turned out to be 1.19. In addition, in data set [2], the D(Vmax) isotope effect amounted to 3.98. The Vmax is 15.7 nmol/min in data set [3] and 3.96 nmol/min in data set [3] (tested as the 2H-labelled form). In addition, the Km in data set [4] was 87.2 µM; in data set [4] (tested as the 2H-labelled form), 73.8 µM.

In the case of `CN1CC=C(c2ccccc2)C1`, the Km in data set [5] was 0.8 µM; in data set [4], 118 µM; in data set [4] (tested as the 2H-labelled form), 157 µM. The Vmax worked out at 4.29 nmol/min in data set [5], 9.07 nmol/min in data set [3] and 2.11 nmol/min in data set [3] (tested as the 2H-labelled form). In data set [6], the Activity was 8.4%. The Vmax/Km in data set [7] worked out at 5.71 nmol/min.µM.

As to `[2H]C1=C(c2ccccc2)C([2H])([2H])N(C)C1([2H])[2H]`, the Activity in data set [8] turned out to be 2.6%.

A word on the Vmax: it is the top rate of the reaction or transport when substrate is in excess. Broadly, the Km is the substrate concentration at which the rate is half of its maximum.

The values are drawn from ChEMBL document CHEMBL1144241, “Deuterium isotope effects for the oxidation of 1-methyl-3-phenyl-3-pyrrolinyl analogues by monoamine oxidase B” (Bioorg Med Chem, 2008).
